Experiment [1] relates to Pan troglodytes. The experiment in a line: Compound was tested for the oral natriuretic activity in chimpanzee at the dose 5 mg/kg expressed as excretion rate in microequiv of Na+/min. The format is functional. A digest of the protocol: (§1)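 GFR measured by iv pyrogen-free inulin. Inulin and urate clearances and Na+, K+, Cl- excretion rates measured by Auto Analyzer. Control values averaged over three 20-min periods. Compound given orally as aqueous solution via nasal catheter. Response is the mean of eight 15–20 min periods minus control, from single experiments.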

The subject of experiment [2] is Rattus norvegicus. The experiment in a line: Compound was tested for the oral natriuretic activity in female rats at the dose 27 mg/kg; mequiv of Na+ x 100 / cage. Format: functional. A digest of the protocol:
(§2)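 Female Charles River rats (150–170 g) were kept overnight on a sugar diet with water ad libitum. Compound was dosed po in a final vehicle of 4% DMF in water with Tween 80, alongside concurrent vehicle placebo. Rats were housed three per metabolism cage and urine was collected over 0–5 h. Na+ is reported as mequiv ×100 per cage, as the geometric mean of three cages per dose.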

Experiment [3] relates to Rattus norvegicus. The experiment can be described thus: Compound was tested for the oral natriuretic activity in female rats at the dose 81 mg/kg; mequiv of Na+ x 100 / cage. Format: functional. The procedure, abridged:
as §2

Experiment [4] has as its system Rattus norvegicus. The experiment can be described thus: Compound was tested for the oral natriuretic activity in female rats at the dose 3 mg/kg; mequiv of Na+ x 100 / cage. Format: functional. A digest of the protocol: as §2
Experiment [5] deals with Rattus norvegicus. The experiment in a line: Compound was tested for the oral natriuretic activity in female rats at the dose 9 mg/kg; mequiv of Na+ x 100 / cage. The format is functional. The procedure, abridged:
as §2

The nature of experiment [6]: Compound was tested for the ratio of clearance of urate to clearance of inulin levels at 5 mg/kg in Chimpanzee. Format: functional. A digest of the protocol: as §1
For experiment [7], the system named is Pan troglodytes. The experiment can be described thus: Compound was tested for the oral diuretic activity in chimpanzee at the dose 0.1 mg/kg expressed as excretion rate in microequiv of Cl-/min. Format: functional, Urine. A digest of the protocol:
as §1

Experiment [8] deals with Pan troglodytes. The experiment in a line: Compound was tested for the oral diuretic activity in chimpanzee at the dose 0.1 mg/kg expressed as excretion rate in microequiv of K+/min. The format is functional, Urine. A digest of the protocol: as §1
Experiment [9] concerns Pan troglodytes. The experiment in a line: Compound was tested for the oral natriuretic activity in chimpanzee at the dose 0.1 mg/kg expressed as excretion rate in microequiv of Na+/min. The format is functional. The procedure, abridged:
as §1

In experiment [10] the test system is Pan troglodytes. The experiment can be described thus: Compound was tested for the oral diuretic activity in chimpanzee at the dose 5 mg/kg expressed as excretion rate in microequiv of K+/min. Format: functional, Urine. The procedure, abridged: as §1
For experiment [11], the system named is Pan troglodytes. The experiment in a line: Compound was tested for the oral diuretic activity in chimpanzee at the dose 5 mg/kg expressed as excretion rate in microequiv of Cl-/min. Format: functional, Urine. A digest of the protocol: as §1
Experiment [12] deals with Pan troglodytes. The experiment can be described thus: Compound was tested for the oral natriuretic activity in chimpanzee at 5 mg/kg by observing the excretion rates of sodium; µequiv of Na+/min.

On to `CCC1C(=O)c2c(Cl)c(Cl)c3c(c2C1c1ccccc1)CC(C(=O)O)O3` (centres undefined), for which the Excretion rate in the experiment with Pan troglodytes [1] came out at 820; in the experiment with Rattus norvegicus [2] it was 82; in the experiment with Rattus norvegicus [3] it was 87; in the experiment on Rattus norvegicus [4] it was 94; in the experiment on Rattus norvegicus [5], 109. For the same molecule, the Ratio in experiment [6] was determined as 0.16.

As to `CCCC1Cc2c3c(c(C)c(C)c2C1=O)OC(C(=O)O)C3` (centres undefined), the Excretion rate in the experiment on Pan troglodytes [1] was determined as 252. Besides, the Ratio in experiment [6] was found to be 0.01.

For `CCCC1Cc2c(c(C)c(C)c3oc(C(=O)O)cc23)C1=O` (centres undefined), the Excretion rate with Pan troglodytes [1] amounted to 0; with Rattus norvegicus [2] it was 32; in the experiment with Rattus norvegicus [3], 28; in the experiment on Rattus norvegicus [4], 15; with Rattus norvegicus [5], 16. Further, in experiment [6], the Ratio was 0.01.

Turning to `CC1(c2ccccc2)Cc2c3c(c(Cl)c(Cl)c2C1=O)O[C@H](C(=O)O)C3` (some centres undefined), the Excretion rate with Pan troglodytes [7] worked out at 1532; with Rattus norvegicus [2], 281; in the experiment on Rattus norvegicus [3] it was 388; with Rattus norvegicus [4], 189; with Rattus norvegicus [5], 267; in the experiment on Pan troglodytes [8], 88. Moreover, in the experiment with Pan troglodytes [9], the Excretion rate came out at 1305. Besides, the Ratio in [6] worked out at 0.09.

As to `CC1(C2CCCC2)Cc2c3c(c(Cl)c(Cl)c2C1=O)O[C@@H](C(=O)O)C3` (some centres undefined), the Excretion rate in the experiment on Pan troglodytes [10] stood at 63; with Pan troglodytes [1] it was 437; in the experiment on Rattus norvegicus [2] it was 279; in the experiment on Rattus norvegicus [3], 340; with Rattus norvegicus [4], 127; in the experiment with Rattus norvegicus [5], 223. Also, in the experiment on Pan troglodytes [11], the Excretion rate turned out to be 614. The Ratio in [6] is reported as -0.04.

With `O=C(O)COc1cc2c(c(Cl)c1Cl)C(=O)C1(CCCC1)C2`, the Excretion rate with Pan troglodytes [10] came out at 42; in the experiment with Pan troglodytes [1], 321; with Pan troglodytes [11], 399. In addition, the Ratio in [6] was found to be 0.14.

For the molecule `CC1(C2CCCC2)Cc2cc(OCC(=O)O)c(Cl)c(Cl)c2C1=O` (centres undefined), the Excretion rate is listed as 64 with Pan troglodytes [10], 425 with Pan troglodytes [1] and 367 in the experiment on Pan troglodytes [11]. Moreover, the Ratio in [6] stood at 0.2.

Turning to `O=C(O)[C@H]1Cc2c3c(c(Cl)c(Cl)c2O1)C(=O)C1(CCCC1)C3` (stereo in doubt; 4d), the Excretion rate worked out at 274 in the experiment on Pan troglodytes [10]; 1500 in the experiment with Pan troglodytes [1] (5 mg/kg); 349 with Rattus norvegicus [2]; 432 in the experiment with Rattus norvegicus [3]; 224 in the experiment with Rattus norvegicus [4] (3 mg/kg); 323 in the experiment with Rattus norvegicus [5] (9 mg/kg). Besides, in the experiment on Pan troglodytes [11], the Excretion rate was 1990. In addition, the Ratio in experiment [6] (5 mg/kg) is on record as 0.

On to `NS(=O)(=O)c1cc(C(=O)O)c(NCc2ccco2)cc1Cl` [FUROSEMIDE], for which the Excretion rate with Rattus norvegicus [2] was 125; in the experiment with Rattus norvegicus [3] it was 244; in the experiment on Rattus norvegicus [5], 7; with Pan troglodytes [12], 1040 µequiv/min. In addition, the Ratio in [6] is listed as -0.02.

On to `NS(=O)(=O)c1cc2c(cc1Cl)NCNS2(=O)=O` [HYDROCHLOROTHIAZIDE], for which the Excretion rate with Pan troglodytes [10] came out at 73; in the experiment on Pan troglodytes [1], 144; with Rattus norvegicus [5] it was 112; in the experiment with Pan troglodytes [11], 198.

With `CC1(c2ccccc2)Cc2cc(OCC(=O)O)c(Cl)c(Cl)c2C1=O` (centres undefined) [INDACRINONE], the Excretion rate is 108 in the experiment on Pan troglodytes [10]; 409 in the experiment on Pan troglodytes [1]; 129 with Rattus norvegicus [2]; 189 in the experiment with Rattus norvegicus [3]; 86 with Rattus norvegicus [4]; 97 in the experiment with Rattus norvegicus [5]. Further, in the experiment on Pan troglodytes [11], the Excretion rate came to 539. Moreover, the Ratio in [6] is recorded as 0.38.

For `CCCN(CCC)S(=O)(=O)c1ccc(C(=O)O)cc1` [PROBENECID], in experiment [6], the Ratio amounted to 0.05.

Source of the values: ChEMBL document CHEMBL1121664, “(Acylaryloxy)acetic acid diuretics. 4. Indeno[5,4-b]furan-2-carboxylic acids” (1981).
